Data reported in ChEMBL document CHEMBL1177751, “Antifungal and cytotoxic activity of withanolides from Acnistus arborescens” (J Nat Prod, 2010).

Legend:
[1] = Cytotoxicity against imatinib and dasatinib-resistant mouse DA1-3b/M2 cells after 72 hrs by MTT assay; type: functional, cell-based
Summary of the method: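 Cells seeded at 10^4/well and exposed to compound or DMSO vehicle for 72 h. MTT added for the final 4 h, absorbance read at 490 nm; triplicate, camptothecin as positive control. K562R, DA1-3b/M2 and bone marrow cells (three healthy donors) grown in RPMI 1640 + 1% glutamine, 1% penicillin/streptomycin, 10% FCS. EML-C1 cultured per ATCC instructions.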

[2] = tested on: Pneumocystis carinii; test: Antifungal activity against Pneumocystis carinii after 4 days by RAL-555 staining based microscopy; type: functional, organism-based; settings: 96 h
Summary of the method: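 Pneumocystis carinii came from the lungs of athymic Lou nu/nu rats that were dexamethasone-immunosuppressed and infected. Broth microdilution in DMEM + 10% FCS, 1.0 × 10^6 organisms/mL, final drug 1.1 × 10^-5 to 212.3 µM diluted from DMSO stocks. Incubated 4 days at 37 °C, 5% CO2, with a drug-free control. Smears stained with RAL-555 and counted microscopically; triplicate. Hill (Emax sigmoid) model used.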

SMILES | IC50 [1] [nM] | IC50 [2] [nM]
CC[C@@]1(O)C(=O)OCc2c1cc1n(c2=O)Cc2cc3ccccc3nc2-1 [CAMPTOTHECIN] | 30 | 
N=C(N)c1ccc(OCCCCCOc2ccc(C(=N)N)cc2)cc1 [PENTAMIDINE] |  | 84
